# Only a selection was taken, and hits are over-represented in it overall.
# PTEN del growth – PTEN-deleted cell growth suppression; HCT116 PTEN-null viability, CellTiter-Glo, 60 h; stronger effect = lower value; viability, % at 10 µM; 140,000 compounds, 1.2% hits; AID 827;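 active = viability at or below a set limit, 4 SD under the median of all tested compounds, cut at about 3.7% in these data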;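 also: PTEN knockout HCT116 line with beta catenin targeted HCT116 as companion control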
# Lung fibro prol – blocks proliferation of human lung fibroblasts | LL 47 human lung fibroblast viability, ATP luminescence; stronger effect = lower value | viability, % at 10 µM | 85,000 compounds, 1.1% hits;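 active = viability at or below 50% in the single dose screen; inactive = viability above 50%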;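 also: compound exposure lasted 72 h before the ATP readout; 100% = median luminescence of untreated cell-only wells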
#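 Material: Human LL 47 lung fibroblast cells | Input: 1,150 cells/well | Buffer or medium: IMEM plus 15% FBS | Compound dosing: 0.1% DMSO in all compound wells | Times: Overnight cell rest, 72 h compound treatment at 37 °C | Signal: CellTiter-Glo luminescence measuring cellular ATP | Measure: % viability versus median cells-only luminescence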
# HUVEC inhibit – human endothelial cell proliferation inhibition | HUVEC proliferation, CellTiter-Glo luminescence, 72 h; stronger effect = lower value | viability, % at 10 µM (by protocol) | 86,000 compounds, 1.1% hits | AID 648;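 active = viability at or below 30%; inactive = viability above 30%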;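 also: 100% = median luminescence of DMSO-only cell control wells on each plate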
# HCT116 bCat-KO – beta-catenin-lacking colon tumor cell growth suppression; HCT116 beta-catenin knockout viability, CellTiter-Glo, 60 h; stronger effect = lower value; viability, % at 10 µM; AID 818; 140,000 compounds, 1.5% hits;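 active = viability at or under a set limit, the compound median less 4 SD, cut at about 6% in these data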;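 also: 0% = Hyamine 1622 control at 20 µM and 100% = untreated cell control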
# H69AR growth 86K – growth inhibitors of human H69AR lung tumor cells; 85,000 compounds, 6% hits; viability, % at 10 µM; H69AR lung tumor viability, ATP luminescence, 72 h; stronger effect = lower value;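 active = viability at or below 40%; inactive = viability above 40%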;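 also: multidrug resistant small cell line overexpressing MRP-1 efflux transporter; 100% = mean luminescence of untreated control wells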
# * hit, by the source's call; · = no result given.
SMILES,PTEN del growth,Lung fibro prol,HUVEC inhibit,HCT116 bCat-KO,H69AR growth 86K
CCCOC(=O)c1ccc(Oc2c(-c3ccc(OC)cc3O)n[nH]c2C)cc1,13.0,88.2,24.8*,3.5*,1.6*
O=c1c2ccccc2n(Cc2ccc(Cl)cc2)c(=O)n1Cc1ccco1,72.0,89.1,62.7,69.9,70.0
COC(=O)C1CCN(C(=O)COC(=O)CCc2nc3ccccc3c(=O)[nH]2)CC1,101.0,·,·,91.3,·
COc1ccccc1-n1c(SCc2cc(=O)oc3cc(O)ccc23)nc2ccccc2c1=O,85.1,·,·,84.9,·
NCCc1ccc(O)c(O)c1,22.4,·,·,5.8*,·
CN(C)S(=O)(=O)c1ccc(NC(=O)C2CC3C=CC2C3)cc1 (stereo unspecified),88.4,·,·,89.4,·
CC(C)(C)n1nnnc1C(c1cccs1)N(Cc1cccnc1)Cc1ccccc1Cl (stereo unspecified),12.1,89.0,70.2,13.1,4.0*
Cc1cc(C2=CC(C)(c3cc(C)oc3C)Nc3nc(C(F)(F)F)nn32)c(C)o1 (stereo unspecified),83.0,79.6,66.6,79.9,3.2*
COC(=O)c1ccc(COC(=O)c2ccc(CO)cc2)o1,101.4,·,·,101.8,·
Cc1[nH]c2ccccc2c1C(=O)/C=C\c1ccccc1Cl,68.0,·,·,57.5,·
CCn1c(SCC(=O)OCC(=O)N2c3ccccc3NC(=O)C2(C)C)nnc1-c1ccco1,114.5,90.9,82.4,101.5,102.4
Cc1cc(NC(=O)c2ccc3c(c2)OCCO3)no1,71.5,95.6,85.4,78.6,33.6*
Cc1ccc(S(=O)(=O)N2CCc3ccccc3C2CN2C(=O)c3ccccc3C2=O)cc1 (stereo unspecified),67.2,·,·,68.5,·
O=C(CCS(=O)(=O)Cc1ccccc1)Nc1nc2c(s1)CCCC2,39.4,62.9,60.4,41.4,22.3*
CC(C)(C)n1ncc2c(=O)n(CC(=O)NCc3ccc(F)cc3)cnc21,31.6,83.6,58.3,27.2,21.3*
O=S(=O)(NC1CC1)c1ccc(S(=O)(=O)N2CCN3CCCC3C2)cc1 (stereo unspecified),98.7,109.4,111.1,92.9,95.1
Cc1ccccc1C(=O)Nc1ccccc1,92.5,104.5,98.2,87.7,110.2
O=C1C(C2=C(O)c3ccccc3C2=O)=Nc2ccccc21,2.8*,·,·,7.6,·
Clc1ccc2c(c1)C(N1CCNCC1)Cc1ccccc1S2 (stereo unspecified),1.7*,2.4*,2.3*,1.5*,2.0*
COc1cc(OC)cc(C(=O)n2cnnc2N)c1,113.3,98.8,91.7,111.9,97.5
Cn1c(N2CCN(c3ccccn3)CC2)nc2c1c(=O)n(Cc1ccccc1Cl)c(=O)n2C,·,91.9,83.9,·,23.4*
Cc1[nH]c2c(ccc3ccccc32)c1C1C(CCN)C1(C)C (stereo unspecified),1.8*,2.7*,2.4*,1.9*,4.4*
CCOc1cc(C2c3c(oc4cc(C)c(Cl)cc4c3=O)C(=O)N2Cc2ccco2)ccc1O (stereo unspecified),33.9,53.0,41.0,49.0,3.1*
CSCCC(NC(=O)c1cccc(S(=O)(=O)N2CCOCC2)c1)C(=O)Nc1cccc(C)c1 (stereo unspecified),73.0,·,·,73.4,·
O=C(c1cc2c(s1)-c1ccccc1S(=O)(=O)C2)N1CCN(Cc2ccccc2)CC1,23.7,·,·,21.9,·
SMILES,PTEN del growth,Lung fibro prol,HUVEC inhibit,HCT116 bCat-KO,H69AR growth 86K
Cc1cccc(C(=O)CC(=O)c2cc(Cl)ccc2O)c1,10.1,31.1*,3.3*,9.7,18.3*
CCOc1cc(CNCCO)cc(Br)c1OCc1ccc(Cl)cc1,1.2*,·,·,1.7*,·
COc1cc(-c2nnc3sc(-c4ccco4)nn23)cc(OC)c1OC,41.2,85.6,77.3,43.7,18.0*
O=C(Oc1cc2oc(=O)c3c(c2cc1Cl)CCCC3)c1cccs1,106.1,·,·,100.5,·
CCCCn1c(SCC(=O)Nc2cc(NC(=O)c3ccco3)ccc2C)nc2ccccc2c1=O,22.4,97.7,31.4,60.6,6.8*
CCc1nc(SCCO)c2oc3ccccc3c2n1,86.6,91.4,88.8,97.0,90.4
O=C(NCc1cccnc1)/C(=C/c1ccc(-c2ccc(Cl)cc2)o1)S(=O)(=O)c1ccccc1,1.3*,·,·,1.7*,·
CCOC(=O)c1ccccc1NC(=O)CSc1nc2c(c(=O)n(C)c(=O)n2C)n1C,96.9,·,106.6,100.5,31.8*
N=c1sc2ccccc2n1-c1ccccc1,95.9,99.5,94.1,98.7,30.5*
CC(C)n1cc(NC(=O)c2cc(-c3ccccc3)on2)cn1,25.4,73.5,69.6,23.6,20.5*
O=C(CSc1ccc(Cl)cc1)Nc1ccc(-c2nc3ccccc3[nH]2)cc1,51.5,·,·,80.2,·
CCCCCCc1cc2cc(S(=O)(=O)c3ccc(F)c(Cl)c3)c(=O)oc2cc1O,3.1*,·,·,2.9*,·
CCOCCN1CCN(C(=O)CN2CCCC2=O)CC1,101.9,·,·,94.3,·
Cc1ccc(-c2noc(-c3cccs3)n2)cc1,86.2,85.9,87.0,92.6,40.0*
O=C1C=C(NCCN2CCOCC2)C(=O)c2cnccc21,1.9*,·,·,1.8*,·
Cc1ccc(N=Nc2ccc(O)c3ncccc23)cc1,11.6,·,·,18.5,·
Cc1ccc(/C=C/C(O)=C2/C(=O)N(C)C3(C)CC2c2ccccc2O3)cc1 (stereo unspecified),3.0*,·,·,5.4*,·
O=C(c1ccccc1-c1ccccc1)N1CCN(c2ccccn2)CC1,30.9,53.3,56.0,15.5,19.2*
CCN(CC)c1ccc(NC(=O)c2ccccc2)cc1S(=O)(=O)Nc1ccccc1OC,71.7,·,·,69.7,·
COC(=O)c1ccc(OCCn2cnc3ccccc3c2=O)cc1,114.1,98.6,94.7,100.7,89.8
O=C(c1ccco1)N1CCN(c2ncnc3scc(-c4cccs4)c23)CC1,76.7,88.0,68.6,67.0,43.0
O=C(NC(Cc1ccccc1)C(=O)O)/C(=C/c1ccco1)NC(=O)c1cccc(Br)c1 (stereo unspecified),99.2,·,·,105.2,·
Cc1nn(-c2ccccc2)c(N2CCCC2)c1/C=N/NC(=S)Nc1ccccc1F,36.2,·,·,49.2,·
CC(=O)Nc1cccc(/C(C)=N\NC(=O)c2ccc(Cn3nc([N+](=O)[O-])c(Cl)c3C)o2)c1,91.6,·,·,96.6,·
Cc1ccccc1-n1nc(C(=O)c2cccs2)cc(-c2nc3ccccc3[nH]2)c1=N,49.8,78.0,71.5,53.7,37.8*
SMILES,PTEN del growth,Lung fibro prol,HUVEC inhibit,HCT116 bCat-KO,H69AR growth 86K
CCC(=O)n1nc(-c2ccc(Cl)cc2)nc1NCc1ccccc1,10.1,51.7,45.2,9.6,17.0*
Cc1sc2nc(-c3cccs3)nc(N3CCCN(C)CC3)c2c1C,·,56.2,21.1*,·,23.9*
O=C(Nc1ccccc1)Nc1nnc(CSCc2ccccc2Cl)s1,38.3,·,·,37.4,·
CN1CCN(S(=O)(=O)c2ccc3[nH]c(=O)oc3c2)CC1,107.0,·,·,97.9,·
Cc1ccc(N2C(=O)NC(C(F)(F)F)(C(F)(F)F)C3=C2CC(C)(C)CC3=O)cc1,88.8,·,·,91.4,·
COC(=O)[C@@H]1CC[C@H](C)[C@@H](c2ccc(C)cc2)N1C(=O)c1ccc(/C=N/O[C@@H](C)CN2CCCCc3nc(C)c(C)cc32)cc1,11.8,·,·,5.9*,·

# Screens deposited in PubChem by SRMLSC.
